For series [1], the target named is T1, Aβ(1–40) aggregates (Homo sapiens, UniProt P05067). The series can be described thus: Dynamic light scattering. In kind it is biochemical. The conditions noted are these: 28 μM Aβ, 1.4 μM peptide; 37 °C; 2 h; z-averaged hydrodynamic diameter; Aβ alone 400 nm after 2 h.
The target in series [2] is Aβ(1–40) fibrils (Homo sapiens, UniProt P05067). The series can be described thus: Transmission electron microscopy. In kind it is biochemical. The conditions noted are these: 28 μM Aβ + 1.4 μM peptide; 24 h at 37 °C; PBSA.
In series [3] the target is T1, Aβ(1–40) aggregates. The series can be described thus: Nanoparticle tracking analysis. In kind it is biochemical. The gist of the method:
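Aβ(1-40) stock prepared by dissolving in 50% acetonitrile, relyophilizing, and reconstituting in urea/glycine buffer at 12 mg/mL. Samples: 28 µM Aβ alone or with 1.4 µM test peptide, or peptide alone. Nanosight LM10, 405 nm laser, video capture started immediately. One 60-s video per time point over 2 h, room temperature, camera level 13. Buffers 0.02 µm-filtered. Number concentration taken from the instrument-defined scattering volume. Only particles above ~30 nm are detected.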

A short description of series [4]: Solubility of lyophilized peptide in PBS or water. The series is classed as physicochemical.
Series [5] has as its target Aβ(1–40) fibril formation (Homo sapiens, UniProt P05067). Nature of the series: Thioflavin T. In kind it is biochemical. The conditions noted are these: 28 μM Aβ, 1.4 μM peptide; PBSA, 37 °C, up to 48 h; three replicates. The gist of the method: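 Aβ(1-40) stock in urea/glycine buffer, previously relyophilized from 50% acetonitrile. 28 µM Aβ incubated in PBSA at 37 °C alone or with 2.8, 1.4 or 0.28 µM test peptide. At 1 or 4, 24 and 48 h, aliquots mixed with 10 µM ThT in PBS. Excitation 440 nm, emission scanned 460–500 nm. Three serial spectra averaged, ThT/PBS background subtracted, 480 nm intensity compared.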

Non-standard residues stand in square brackets, D forms with d. Residues, ends and D or L forms follow the SMILES beside them.

T1 sequence (P05067 672-711 limits assumed): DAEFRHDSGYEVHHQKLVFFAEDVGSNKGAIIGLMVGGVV
Aβ(1–40) fibril formation, sequence (P05067 672-711 limits assumed): as above
Aβ(1–40) fibrils, sequence (P05067 672-711 limits assumed): as above

For `CC[C@H](C)[C@@H]1NC(=O)[C@H]([C@@H](C)O)NC(=O)[C@H](Cc2ccc(O)cc2)NC(=O)[C@H](CCCNC(=N)N)NC(=O)[C@@H]2CCCN2C(=O)[C@H]2CCCN2C(=O)[C@H]([C@@H](C)O)NC(=O)[C@H](C(C)C)NC(=O)[C@H](C(C)C)NC(=O)[C@H](CCCCN)NC(=O)[C@H](CO)NC(=O)[C@H](CCC(N)=O)NC(=O)[C@H](CO)NC(=O)[C@H](Cc2ccc(O)cc2)NC(=O)[C@H](CO)NC(=O)[C@H](Cc2ccc(O)cc2)NC(=O)[C@@H]2CCCN2C(=O)[C@H](CO)NC(=O)[C@H](CC(C)C)NC(=O)[C@H](CC(C)C)NC(=O)[C@H](C)NC(=O)[C@H](C)NC1=O` [CG3] (cyclo(SKVVT[dP]PRYTIAALLSPYSYSQ)), the “effect on size and growth rate of Aβ aggregates (DLS)” value in series [1] is “size and growth rate of Aβ aggregates increased”. Also, the “Aβ aggregate morphology by TEM” value in series [2] is “still a large number of fibrils, but many appeared to be shorter”. Also, the “particles from peptide alone (NTA)” value in series [3] (1.4 μM peptide in the absence of Aβ, detection limit ~30 nm, data not shown) is “no detectable particles above background”. The “initial particle number concentration relative to Aβ alone (NTA)” value in series [3] (28 μM Aβ, 1.4 μM peptide, PBSA, room temperature, shortly after mixing) is on record as “about 2 fold”. In addition, the “mean hydrodynamic diameter of aggregates after 2 h (NTA)” value in series [3] (28 μM Aβ, 1.4 μM peptide, number-averaged) is ~ 400 nm. In series [3] (28 μM Aβ, 1.4 μM peptide, number-averaged, Aβ alone ~80 nm), the “mean hydrodynamic diameter of aggregates shortly after mixing (NTA)” value is on record as 120 nm. For the same compound, the solubility in series [4] (aqueous buffer) is more than 650 µg/mL; in series [4] (water) it was more than 600 µM. For the same compound, the “inhibition of ThT fluorescence at 20:1 Aβ/peptide” value in series [5] was “partially inhibited”.

Source of the values: paper PMC5051546 (ACS chemical neuroscience, 2016).
